Test results published in ChEMBL document CHEMBL4513216, “Probing the Open Global Health Chemical Diversity Library for Multistage-Active Starting Points for Next-Generation Antimalarials” (ACS Infect Dis, 2020).

Assay: Toxicity liver stage against HepG2, at 10uM
Assay type: cell-based
Design: test concentration 10 uM, cell line HepG2-A16-CD81EGFP
Settings: human, HepG2-A16-CD81EGFP cells; read-out: INHIBITION
In short: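 Uninfected HepG2-A16-CD81EGFP cells, 3 × 10^3 per well, 1536-well, plated on prespotted compound at 10 μM final, parasite-free screening media added to match infected plates; puromycin 10 μM positive, DMSO 0.5% negative; run in parallel with 48 h PbLuc assay at 37 °C, 5% CO2; viability by CellTiter-Glo luminescence, normalized to controls.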

SMILES | cytotoxicity at 10 µM
O=C1N(Cc2cccc(F)c2F)CCCC1(O)CNCc1ccccc1 (stereo unspecified) | -9.45%
Cn1cc2ncn([C@H]3CCN(Cc4ccccc4)C3)c(=O)c2n1 | 2.89%
Cc1cc(F)ccc1C(=O)N1CCN(C)C2(CCC(=O)N(C)CC2)C1 (stereo unspecified) | 4.78%
Cc1ccc(CN(C)C(=O)CN2CCCC2c2cnn(C)c2)cc1 (stereo unspecified) | -1.6%
O=C(Cc1ccc2c(c1)OCCO2)NC1CCN(CC(F)F)CC1 | -9.86%
CSCCCN1CCCC1c1noc(C)n1 (stereo unspecified) | -7.59%
CNS(=O)(=O)c1ccc(C(=O)NCc2ccnc(OC)c2)cc1 | 2.86%
CCC(NC(=O)CC(F)(F)F)c1ccccc1OCC(=O)N1CCCC1 (stereo unspecified) | 0.145%
O=C(NC1CCN(c2ncccc2F)C1)c1cccc(-n2ccnn2)c1 (stereo unspecified) | 7.49%
c1cc(CN2CCC3(CC2)COC(COCC2CC2)C3)ccn1 (stereo unspecified) | -0.443%
Cn1cc2ncn(CCC3CCN(Cc4ccccc4)C3)c(=O)c2n1 (stereo unspecified) | 1.28%
O=S(=O)(C1CC1)N1CCc2onc(COc3ccccn3)c2C1 | -4.38%
Cc1cc(NC(=O)CN2CCc3nn(C)c(=O)cc3C2)no1 | -5.04%
O=C1CCC2(CCCN(c3ncnc4[nH]cnc34)C2)CN1CCCO (stereo unspecified) | -2.09%
COc1ccc(CC(=O)N2CCCC2Cn2cc(C)cn2)c(OC)c1 (stereo unspecified) | -18%
CCOc1cc(NC(=O)NCCn2cnnc2CC)ccc1C | -7.37%
NC(=O)c1cccc(CN2CCOC(Cn3cccn3)C2)c1 (stereo unspecified) | -2.69%
Cc1cccc(NC(=O)CCC(=O)NCC(=O)c2ccccc2F)c1 | -6.56%
CC1c2ncc(Cn3cncn3)n2CCN1C(=O)c1ccccn1 (stereo unspecified) | -0.785%
CN(C)Cc1nn(C)c2c1CCN(C(=O)c1cccnc1)C2 | 6.24%
Cc1cccc2nc(CSCC(=O)Nc3nnc(C(C)C)s3)cc(=O)n12 | -3.95%
CCS(=O)(=O)N1CCN(C(=O)NC(C)C)CC2(CC(=O)N(C)C2)C1 (stereo unspecified) | 6.62%
CCc1cc(N2CCN(c3cnccn3)CC2)n2nc(C)c(C)c2n1 | 6.71%

SMILES | cytotoxicity at 10 µM
CSCC[C@H](NC(C)=O)c1nc(CC(C)C)n[nH]1 | 6.05%
CC(C)NC(=O)c1sc2ccccc2c1C1CCC(CN)CC1 (stereo unspecified) | -3.28%
CC(C)COc1ccccc1C(N)CC(C)C (stereo unspecified) | -5.27%
Cc1ccccc1C(C)NC(=O)CN1CCN(Cc2cccs2)CC1 (stereo unspecified) | 48.9%
O=C(CCn1ccc2ccc(Br)cc21)NCc1ccc(C(=O)O)cc1 | 13.4%
OC1(CNCCc2nc3c(s2)CCCC3)CNCCOC1 (stereo unspecified) | 17.4%
CCNC(=O)NC(=O)C(C)N(C)CCOc1ccccc1C (stereo unspecified) | 3.45%
CCCc1noc(CN2CCC(NC(=O)c3ccc(C)s3)CC2)n1 | -5.32%
O=C(c1cnc(-c2ccco2)s1)N1CCCC1Cn1cccn1 (stereo unspecified) | -1.08%
N#Cc1c(N2CCN(CC3CCOC3)CC2)nc2ccccn12 (stereo unspecified) | 1.37%
O=C(c1cnccn1)N1CCc2onc(CN3CCOCC3)c2C1 | 9.47%
O=C(CSc1ccccn1)N1CCN(CCO)[C@@H]2CS(=O)(=O)C[C@@H]21 | 9.87%
Cc1cc(C2CCCN(S(=O)(=O)c3cn[nH]c3)C2)ccn1 (stereo unspecified) | -1.77%
Cc1noc(C)c1CNC(=O)N1CCN(CC2CC2)CC1 | -6.48%
Cc1cc(OCC(=O)NC(C)c2ccc(N3CCOCC3)cc2)no1 (stereo unspecified) | -12.9%
CC(CN1CCOC1=O)NC(=O)c1cccc(C#N)c1 (stereo unspecified) | -8.37%
COc1cc(-c2nc3c([nH]2)CCCNC3=O)cc(OC)c1OC | 9.62%
Cc1ccc2nc(CN(C)Cc3ccc(C)o3)cc(=O)n2c1 | -3.02%
CCCOc1cc(C)ccc1NC(=O)NCCNC(=O)C(C)C | 8.31%
CC(C)N(CCCNC(=O)C1CC(=O)N(C)C1)S(C)(=O)=O (stereo unspecified) | 8.35%
O=C(c1cccs1)N1CC[C@H]2C[C@@H](c3nnc(C4CC4)o3)O[C@@H]2C1 | -109%
COC[C@@]12CCO[C@@H]1CCN(Cc1sccc1C)C2 | -109%
CCCOC1CCCN(c2nc(CC)nc3c2cnn3C)C1 (stereo unspecified) | -3.29%

SMILES | cytotoxicity at 10 µM
CN(C)C(=O)CN1C[C@H]2CC[C@@H](C1)N(C(=O)CCCn1cncn1)C2 | 0.612%
CC(C)CNC(=O)[C@H]1C[C@H]2CN(Cc3cccnc3)C[C@@H]1O2 | -1.16%
O=C(c1ccccc1F)N1CC2(CCNCC2)c2cc(Cl)ccc21 | -3.31%
Cc1nccc(N2CCC(Cc3cccc(C(=O)O)c3)CC2)n1 | -135%
CC(C)(C)n1nc(C(=O)NC2CCN(CC(N)=O)CC2)cc1C1CC1 | 0.196%
OCCn1cc(CN2CCN(CCOc3cccc(F)c3)CC2)cn1 | -10.9%
CNc1cncc(C2CCCN2Cc2ccccn2)n1 (stereo unspecified) | 0.0241%
Nc1nc(N2CCCCCC2)ncc1C(=O)NCc1ccc(F)c(Cl)c1 | -0.585%
CCc1nnc(C(C)N2CCN(CCC(C)(C)C)CC2)o1 (stereo unspecified) | 6.61%
CCOCC1CN(Cc2ccc3c(c2)OCO3)Cc2ncn(C)c21 (stereo unspecified) | 5.61%
O=C(c1ccc(F)cc1)N1CCN2C[C@H](OCc3cccnc3)C[C@H]2C1 | -85.1%
CN1CCC2(CCCN(c3nccc(C(F)(F)F)n3)C2)CC1 | 4.14%
Cc1cnc(C(=O)N2C[C@@H]3[C@@H](C2)OCC(=O)N3CC2CCCC2)cn1 | -3.78%
N#Cc1ccc(CSCCN2CCOCC2)cc1 | 4.2%
Oc1ccc(Cl)cc1CNCc1ccccc1Cl | -0.0124%
COc1cc(CNCc2ccnc(N3CCCC3)c2)cc(OC)c1 | 8.8%
CNS(=O)(=O)Cc1cccc(CNc2ccc(Cl)cn2)c1 | -5.71%
Cc1nn(Cn2ccc(C(=O)N3CCCC(C)C3)n2)c(C)c1Cl (stereo unspecified) | 2%
Cc1cccc2sc(NC(=O)CN3CCC(C)CC3)nc12 | 2.89%
NC(=O)c1csc(N2CCN(Cc3cccc4nsnc34)CC2)n1 | 0.5%
CSc1sc2c(O)cc(=O)[nH]c2c1C(N)=O | -2.1%
CC(C)Oc1ncc(C(=O)N2CCc3ccc(O)cc3C2)cc1Cl | 1.61%
OC1(CNCc2cnc(N3CCOCC3)nc2)CCCCC1 | -2.41%

SMILES | cytotoxicity at 10 µM
Cc1n[nH]c(C)c1Sc1ccccc1NC(=O)N1CCCC(C(N)=O)C1 (stereo unspecified) | -7.59%
CCCn1nnc2c(sc3nc(N4CCOCC4)c4c(c32)CCC4)c1=O | 1.74%
CC(=O)c1ccc(NCc2cc3n(n2)CCCN(S(C)(=O)=O)C3)nc1 | 1.02%
COc1ccc(CN2CCc3nnc(COCCN(C)C)n3CC2)cc1 | 4.5%
CSCC(=O)N1C[C@@H](C)[C@](O)(C(C)C)C1 | 9.24%
Cc1cnc(CN(C)C2CCN(CC(=O)Nc3nncs3)C2)o1 (stereo unspecified) | 1.76%
O=S(=O)(C1CC1)N1CC[C@H](OCC2CC2)[C@@H]1Cc1ccncc1 | 7.67%
COCC(=O)Nc1cnc(N2CCN(c3ccccc3)CC2)nc1 | -9.87%
CNc1nc(C2CCCCN2C(=O)COC)nc2c1CN(C)CC2 (stereo unspecified) | -13.1%
COCCNC(=O)c1ccoc1CN1c2ccccc2CC1C (stereo unspecified) | 5.41%
COc1ccc(OC)c(C(O)CNC(=O)Nc2ccc(F)cc2F)c1 (stereo unspecified) | -2.74%
CC(C)CNC(=O)CNC(=O)Nc1cccc(Cl)c1-n1cccn1 | -2.45%
N#CC1(NC(=O)c2cc(Cl)c3c(c2)OCCCO3)CCC1 | -8.42%
CC(C)c1n[nH]c(C(=O)Nc2ccnn2C(C)C)c1Br | 13.8%
CN(Cc1ncc(C(C)(C)C)o1)CC1CCCN1c1cccnn1 (stereo unspecified) | -5.52%
CS(=O)(=O)CC(=O)N1C[C@H]2CCC[C@@]2(COc2ccccn2)C1 | -99.2%
c1nc(CCNc2nc(C3CC3)nc3c2CCNCC3)c[nH]1 | -130%
O=C1N(CC2CC2)C2(CCSCC2)NC12CCCC2 | -150%
Cc1ncc(C(=O)Nc2cncnc2N(C)C)c(Cl)c1Cl | 0.776%
COc1ncccc1C(=O)N1CCc2c(ncnc2N2CCOCC2)C1 | -3.5%
CC1=N[C@@]2(CC[C@@H]3CN(CC(C)C)C[C@@H]32)C(=O)N1C | 3.5%
O=C(C1CC1)N1CCCC1c1nnc2n1CCCCC2 (stereo unspecified) | -0.614%
CC(=O)Nc1cnc(Oc2ccccc2F)nc1 | -4.23%

SMILES | cytotoxicity at 10 µM
Cc1cccc(CN2CCC3(CCCN(CC(=O)N(C)C)C3)C2)n1 (stereo unspecified) | -101%
CC(=O)NCC(=O)N1CCc2nc(-c3ccccc3)nc(C)c2CC1 | -2.54%
COC(=O)[C@@H]1CN(C(=O)NC(C)C)CCN1S(=O)(=O)c1ccccc1 | 2.17%
O=C(N[C@@H]1CNCCC[C@H]1O)c1ccc(OCCN2CCCC2)cc1 | -0.155%
CN1C(=O)CO[C@H](c2ccc(NC(=O)NC(C)(C)C)cc2)[C@H]1CO | -0.973%
CN(C)c1nccc(C2CCCN(C(=O)CO)C2)n1 (stereo unspecified) | -29.1%
O=C(Nc1ccccc1)N1C[C@@H]2C[C@H](C(=O)N3CCCC3)[C@H](C1)O2 | -3.29%
Cc1nc(CN2CCCN(C(=O)C(C)OCC3CC3)CC2)cs1 (stereo unspecified) | -3.87%
COc1cc2nc(C)n(CC(=O)O)c(=O)c2cc1OC | 5.68%
CN(C)C(=O)C1(C)CN(Cc2cn(C)c3ccccc23)CCO1 (stereo unspecified) | 1.78%
CC(Cn1ccnc1)NC(=O)N(C)Cc1ccc2c(c1)OCCO2 (stereo unspecified) | -29.5%
CCNc1cc2c(nn1)CCN(C(=O)c1nccnc1N)C2 | -16.4%
O=C1CCN(C(=O)NCC(c2ccccc2)c2ccccc2)CCN1 | -1.44%
Cc1nc(C)n(C2CCCN(C(=O)CCn3cncn3)C2)n1 (stereo unspecified) | -4.24%
Cn1ccnc1CN1CCCC(Cc2ccccn2)C1 (stereo unspecified) | 2.75%
O=C(NC1CC1)C1CN(Cc2ccc3c(c2)OCCO3)CCN1 (stereo unspecified) | -3.22%
O=C(NCCc1c[nH]c2ccccc12)C1CCC(Cn2cnnn2)CC1 (stereo unspecified) | -12.7%
N[C@@H]1CC[C@@H]1NC(=O)c1ccccc1OC(F)(F)C(F)F | 1.5%
COC(=O)NCC1CCC2(CCNCC2)O1 (stereo unspecified) | 1.82%
